# Results from different studies.
# Each line is one published result; the experiments were not run side by side.
# Target: Myosin light chain kinase 2, skeletal/cardiac muscle (MYLK2, Homo sapiens, UniProt Q9H1R3)
Compound,test,setting,measurement,result
Cc1cnc(NC2CCOCC2)nc1-n1cnc(C(=O)NC(CN)c2cc(F)cc(Cl)c2)c1 (stereo not shown),"enzyme activity, inhibitor, radiometric",1 µM,remaining activity,95%
N#CCCc1ccc2c(c1)-c1[nH]c3ccc([N+](=O)[O-])cc3c1CC(=O)N2,cell-free assay,0.5 µM,remaining signal,93.9%
CCS(=O)(=O)c1cc2cc(C[C@](O)(CC(C)(C)c3ccc(F)cc3C(N)=O)C(F)(F)F)[nH]c2cn1,"cell-free assay, competition with immobilised ligand",1 µM,remaining binding,98%
C=CC(=O)Nc1cc(Nc2nccc(Nc3cc(Cl)c(F)cc3C(C)(C)O)n2)c(OC)cc1N1CC[C@@H](N(C)C)C1,"enzyme activity, inhibitor",1 µM,inhibition,-9%
COc1cccc(CNC(=O)c2nc3scc(COCc4ccc(C(=O)O)cc4)c3c(=O)[nH]2)c1,"cell-free assay, competition with immobilised ligand",1 µM,remaining binding,100%
CC(C)(C)c1nc2c(s1)c1nc(N)ncc1c1ccc(NS(=O)(=O)c3c(F)cccc3F)c(F)c12,"enzyme activity, inhibitor, radiometric",1 µM,remaining activity,113%
Clc1ccc(Nc2nnc(Cc3ccncc3)c3ccccc23)cc1,cell-free assay,0.5 µM,remaining signal,103%
O=C(Nc1cnn(-c2csc(C(=O)NC3COC3)c2)c1)Nc1c(F)cccc1Cl,"enzyme activity, inhibitor",5 µM,remaining activity,83.5%
CCN(CC)CCNC(=O)c1c(C)[nH]c(/C=C2\C(=O)Nc3ccc(F)cc32)c1C,"enzyme activity, inhibitor",0.3 µM,inhibition,37%
Cc1ccc(C(=O)Nc2ccc(CN3CCN(C)CC3)c(C(F)(F)F)c2)cc1C#Cc1cnc2cccnn12,"enzyme activity, inhibitor",23.5 nM,remaining activity,100%
CC/C(=N\NC(=O)NCc1cccc(O)c1)c1ccc(O)c(C)c1O,"enzyme activity, inhibitor",0.1 µM,inhibition,6%
CNC(=O)c1cc(Oc2ccc(NC(=O)Nc3ccc(Cl)c(C(F)(F)F)c3)cc2)ccn1,"enzyme activity, inhibitor",10 µM,inhibition,16%
Cc1cc(NC(=O)c2cccc3cc(-c4cccc5[nH]nc(N)c45)ccc23)ccc1F,"enzyme activity, inhibitor",0.1 µM,activity vs control,97%
O=C(NCc1ncc(C(F)(F)F)cc1Cl)c1ccc2c(c1)C1(CCS(=O)(=O)CC1)[C@H](C1CC1)N2S(=O)(=O)c1ccc(F)cc1,"cell-free assay, competition with immobilised ligand",1 µM,remaining binding,100%
CCCOc1ccc(OC)c(F)c1C(=O)c1ccc(C(=O)N[C@@H]2CNC[C@H]2NC(=O)c2ccc3[nH]ncc3c2)cc1,"enzyme activity, inhibitor",10 µM,remaining activity,76%
CNC(=O)c1ccc(Nc2ncc(C(F)(F)F)c(NCc3nccnc3N(C)S(C)(=O)=O)n2)cc1,"cell-free assay, competition with immobilised ligand",0.1 µM,remaining binding,63%
Cc1ccc(NC(=O)c2ccc(CN3CCN(C)CC3)cc2)cc1Nc1nc(-c2cccnc2)cs1,cell-free assay,0.5 µM,remaining signal,98.7%
Cc1nc(Cc2cccc(C(F)(F)F)c2)sc1-c1ccc(C(N)=O)nc1,"cell-free assay, competition with immobilised ligand",1 µM,remaining binding,77%
COc1cc2ncnc(Nc3ccc(Oc4ccccc4)c(C)c3C)c2cc1OC,"enzyme activity, inhibitor",1 µM,inhibition,-5%
